The record followed here is ChEMBL document CHEMBL1135999, “Discovery of N-isoxazolyl biphenylsulfonamides as potent dual angiotensin II and endothelin A receptor antagonists” (J Med Chem, 2002).

Activity calls are given as the source filed them. No cut-off for these calls is given here.

Data set [1] concerns the target T1, Type-1 angiotensin II receptor B (Rattus norvegicus, UniProt P29089).
T1 sequence (P29089 whole entry): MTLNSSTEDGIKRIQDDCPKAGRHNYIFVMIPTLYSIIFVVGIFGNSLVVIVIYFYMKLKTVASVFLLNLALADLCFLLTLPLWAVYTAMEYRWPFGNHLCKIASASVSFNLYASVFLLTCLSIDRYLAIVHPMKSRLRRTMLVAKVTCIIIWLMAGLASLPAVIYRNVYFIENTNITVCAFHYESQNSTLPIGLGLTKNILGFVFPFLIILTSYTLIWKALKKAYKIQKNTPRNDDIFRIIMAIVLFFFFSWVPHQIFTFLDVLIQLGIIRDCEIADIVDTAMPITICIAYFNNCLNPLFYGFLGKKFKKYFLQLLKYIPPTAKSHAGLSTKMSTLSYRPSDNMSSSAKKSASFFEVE
As to the kind of experiment: Compound was evaluated for its binding affinity towards rat Angiotensin II receptor, type 1. The procedure, abridged: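 Rat aortic smooth muscle cells grown 48 h to 90% confluency in HEPES-buffered DMEM with 10% FCS. Assayed in DMEM with 0.1% BSA and 0.01% sodium azide, using 0.2 nM [125I]-Sar-Ile-angiotensin II and increasing compound. Nonspecific binding defined with 10 µM Ang II. Incubated 2 h at room temperature with shaking, washed with cold PBS, lysed in 1% Triton X-100, gamma-counted. IC50 obtained by curve fitting.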

A further data set addresses T2, Endothelin-1 receptor (Homo sapiens, UniProt P25101).
T2 sequence (P25101 whole entry): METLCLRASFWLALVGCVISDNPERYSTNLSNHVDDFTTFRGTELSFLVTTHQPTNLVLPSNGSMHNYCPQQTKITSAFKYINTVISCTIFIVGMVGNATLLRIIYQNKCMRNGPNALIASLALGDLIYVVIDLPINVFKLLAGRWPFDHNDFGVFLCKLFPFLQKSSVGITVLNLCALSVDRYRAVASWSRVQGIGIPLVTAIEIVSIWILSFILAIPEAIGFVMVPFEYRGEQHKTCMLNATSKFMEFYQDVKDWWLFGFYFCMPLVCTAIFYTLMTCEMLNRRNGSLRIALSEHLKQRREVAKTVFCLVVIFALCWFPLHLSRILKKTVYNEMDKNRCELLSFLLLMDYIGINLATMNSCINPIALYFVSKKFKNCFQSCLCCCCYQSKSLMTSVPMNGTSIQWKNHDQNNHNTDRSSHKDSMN
The data set can be described thus: Compound was evaluated for its binding affinity towards human Endothelin A receptor. A digest of the protocol:
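CHO-K1 cells expressing human ETA receptor, seeded 1.8×10^4 cells/well 24 h before assay. Binding run in 50 mM Tris pH 7.4 with 1% BSA and 2 µM phosphoramidon, using 0.25 nM [125I]-ET-1 and competing drug. Nonspecific binding defined with 500 nM ET-1. Incubated 4 h at 4 °C with shaking, washed, cells dissolved in 0.5 N NaOH, gamma-counted.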

Data set [2] has as its system Rattus norvegicus. As to the kind of experiment: Compound was tested for its activity in bET-1 pressor test following intravenous administration. The format is functional.
The subject of data set [3] is Rattus norvegicus. The data set can be described thus: Compound was tested for its activity in bET-1 pressor test following oral administration. The format is functional. The procedure, abridged: (§1)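 Conscious normotensive rats challenged iv with big ET-1 (1.0 nmol/kg). A control response was obtained after vehicle. Compound was then given orally, and bET-1 was re-injected iv at 15, 105 and 195 min after dosing. Mean blood pressure followed up to 3 h, with area over curve used as read-out; n = 4 per dose.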

Data set [4] concerns Rattus norvegicus. The data set can be described thus: Compound was tested for its activity in Ang II pressor test following intravenous administration; NE = No effect. The format is functional, organism-based.
Data set [5] concerns Rattus norvegicus. As to the kind of experiment: Compound was tested for its activity in Ang II pressor test following oral administration; NE = No effect. The format is functional, organism-based. The procedure, abridged: (§2)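 Conscious normotensive rats carrying carotid artery and jugular vein catheters. […] Compound was given by oral gavage, and rats were rechallenged with Ang II at intervals up to 240 min. Percent inhibition taken from the maximum blood pressure rise before versus after drug; n = 4 per dose.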

Data set [6] deals with T3, Type-1 angiotensin II receptor (Homo sapiens, UniProt P30556).
T3 sequence (P30556 whole entry): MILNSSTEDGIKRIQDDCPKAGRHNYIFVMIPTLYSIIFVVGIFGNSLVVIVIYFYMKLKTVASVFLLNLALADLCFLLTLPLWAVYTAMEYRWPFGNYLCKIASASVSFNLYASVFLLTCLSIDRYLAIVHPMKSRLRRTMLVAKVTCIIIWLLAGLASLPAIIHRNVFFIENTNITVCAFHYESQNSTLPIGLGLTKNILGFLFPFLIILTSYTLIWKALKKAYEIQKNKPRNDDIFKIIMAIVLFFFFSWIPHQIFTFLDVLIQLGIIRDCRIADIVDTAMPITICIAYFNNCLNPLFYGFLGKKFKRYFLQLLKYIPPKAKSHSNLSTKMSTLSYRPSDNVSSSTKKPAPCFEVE
As to the kind of experiment: Compound was evaluated for inhibitory activity against human Angiotensin II receptor, type 1. A digest of the protocol:
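Human recombinant AT1 receptor membranes in 50 mM Tris-HCl pH 7.4 with 10 mM MgCl2, 1 mM EDTA and 0.1% BSA. Incubated with 0.2 nM [125I]-Sar-Ile-angiotensin II and increasing compound concentrations, 60 min at 37 °C. Nonspecific binding defined with 10 µM angiotensin II. Bound and free label separated, then gamma-counted.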

The nature of data set [7]: half life was determined in rat at a dose of 10 (umol/kg) following intravenous administration (mean+/-SD). The format is ADME, organism-based. Particulars: in vivo. The procedure, abridged:
(§3)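 Male rats dosed at 10 µmol/kg, iv or po (n = 6 per route). Plasma exposure followed to give AUC0-∞, clearance, Vss, t1/2 and MRT (iv), and Cmax, Tmax, t1/2, MRT, AUC and oral bioavailability (po). Values reported as mean ± SD.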

Data set [8] can be described thus: Pharmacokinetic parameter Plasma clearance determined after intravenous administration at a dose of 10 (umol/kg) (mean+/-SD). The format is ADME, organism-based. A digest of the protocol: as §3
Data set [9] can be described thus: Pharmacokinetic parameter Volume of distribution was determined in rat following i.v. administration of a dose of 10 (umol/kg) (mean+/-SD). The format is ADME, organism-based. The note with it: in vivo, iv, read-out: Vss. A digest of the protocol: as §3
Data set [10] in a line: Pharmacokinetic parameter Area under curve reported following intravenous administration at a dose of 10 (umol/kg) (mean+/-SD). Format: ADME. A digest of the protocol:
as §3

Data set [11] is described as follows: Pharmacokinetic parameter Area under curve reported following peroral administration at a dose of 10 (umol/kg) (mean+/-SD). Format: ADME. The note with it: po. A digest of the protocol: as §3
The nature of data set [12]: A dose of 10(umol/kg) was administered orally to rat and % bioavailability was determined. Format: ADME, organism-based. The note with it: in vivo, po, read-out: Bioavailabiility. A digest of the protocol:
as §3

Data set [13] in a line: Pharmacokinetic parameter MRT value was determined in rat at a dose of 10(umol/kg) following intravenous administration (mean+/-SD). The format is ADME, organism-based. The note with it: in vivo. A digest of the protocol: as §3
In data set [14] the test system is Rattus norvegicus. The data set can be described thus: Compound was tested for its activity in Ang II pressor test following oral administration. The format is functional. The procedure, abridged: as §2
Data set [15] is described as follows: Pharmacokinetic parameter MRT value determined in rat at a dose of 10(umol/kg) following peroral administration (mean+/-SD). Format: ADME, organism-based. The note with it: in vivo, po. A digest of the protocol: as §3
A short description of data set [16]: A dose of 10(umol/kg) was administered orally to rat and Tmax value was determined (mean+/-SD). The format is ADME, organism-based. Particulars: in vivo, po. The procedure, abridged:
as §3

Data set [17] is described as follows: A dose of 10 (umol/kg) was administered pre orally to rat and plasma concentration was reported (mean+/-SD). The note with it: po. Format: ADME, organism-based. Set-up: dose 10 umol/kg, route oral. The procedure, abridged:
as §3

Data set [18] has as its system Rattus norvegicus. The data set can be described thus: (§4) Compound was tested for its activity in Ang II pressor test following intravenous administration. Format: ADME, organism-based.
A short description of data set [19]: half life was determined in rat at a dose of 10 (umol/kg) following peroral administration (mean+/-SD). The format is ADME, organism-based. The note with it: in vivo, po. A digest of the protocol: as §3
Data set [20] concerns Rattus norvegicus. The data set can be described thus: Compound was tested for its activity in bET-1 pressor test following oral administration; NE = No effect. Format: functional, organism-based. A digest of the protocol: as §1
Data set [21] deals with Rattus norvegicus. As to the kind of experiment: Compound was tested for its activity in bET-1 pressor test following intravenous administration; NE = No effect. The format is functional, organism-based.
For data set [22], the system named is Rattus norvegicus. The data set is described as §4. Format: functional.

Broadly, the Ki is a measure of affinity in units of concentration, obtained from inhibition or displacement. Low values mean tighter binding, high ones weaker binding. Turning to `CCCCC1=NC2(CCCC2)C(=O)N1Cc1ccc(-c2ccccc2S(=O)(=O)Nc2onc(C)c2C)cc1`, the Ki turned out to be 4.7 nM in data set [1] and 39 nM at Endothelin-1 receptor.
Broadly, the ED50 is the dose at which the effect has come halfway, by size or by number of responders. Regarding `Cc1noc(NS(=O)(=O)c2ccccc2-c2ccc(-c3ncco3)cc2)c1C`, the values for the ED50 in the data set with Rattus norvegicus [2] and with Rattus norvegicus [3] were 0.9 µmol/kg and 10 µmol/kg, respectively. Moreover, the Ki in data set [1] is > 10000 nM. The NE entry with Rattus norvegicus [4] and in the data set on Rattus norvegicus [5] was “inactive” throughout.
As a reminder, the IC50 is the concentration that gives 50% inhibition. In turn, `CCCc1cc(Cn2c(CC)nc3c(C)cc(C)nc32)ccc1OC(C(=O)NS(=O)(=O)c1ccc(C(C)C)cc1)c1ccc2c(c1)OCO2` (stereo not drawn) yielded an IC50 in data set [6] of 13 nM.
By half-life is commonly meant the time in which the quantity being followed falls by half. High values mean slow loss, low ones fast loss. What is called clearance is the volume of plasma or blood freed of the substance per unit of time. A low value points to inefficient removal. Broadly, the AUC is the area under the concentration-time curve, a measure of exposure. One may read the MRT as the average time that molecules of a dose stay in the body. The Tmax is the time from dosing to the highest level. One may read the Cmax as the peak of the concentration-time curve. `CCCCC1=NC2(CCCC2)C(=O)N1Cc1ccc(-c2ccccc2S(=O)(=O)Nc2onc(C)c2C)c(CN2CCC(C)(C)C2=O)c1` [BMS-248360]: the half-life was 330 min in [7] and 180 min in data set [19]. In addition, the clearance in data set [8] was 3.8 mL/min/kg. The Vd in [9] was found to be 1.4 L/kg. In addition, the AUC in [10] was 50 µM·h; in data set [11] it was 19 µM·h. The ED50 is 2.1 µmol/kg in the data set with Rattus norvegicus [2], 26 µmol/kg in the data set with Rattus norvegicus [3], 39 µmol/kg in the data set with Rattus norvegicus [14] and 1.4 µmol/kg in the data set on Rattus norvegicus [18]. Besides, the bioavailability in [12] was found to be 38%. Besides, the results for the MRT in data set [13] and in data set [15] were 6.4 h and 5 h, respectively. In [16], the Tmax came to 42 min. The same compound showed a Cmax in [17] of 3.1 µM.
`CCCCC1=NC2(CCCC2)C(=O)N1Cc1ccc(-c2ccccc2-c2nnn[nH]2)cc1` [IRBESARTAN] gave a Ki in data set [1] of 0.8 nM. Also, in the data set with Rattus norvegicus [20], the outcome was inactive. Also, in the data set on Rattus norvegicus [21], the NE entry was “inactive”. The figures for the 50% effective dose (ED50) in the data set on Rattus norvegicus [14] and with Rattus norvegicus [22] were 16 µmol/kg and 0.3 µmol/kg, respectively.
